Data reported in ChEMBL document CHEMBL4007452, “Discovery of an Orally Selective Inhibitor of Signal Transducer and Activator of Transcription 3 Using Advanced Multiple Ligand Simultaneous Docking” (J Med Chem, 2017).
Blank lines part the entries; values can stand above or below the molecule they belong to. Activity calls are given as the source filed them. The calls are words filed in the database; no cut-off is given here.

What was measured:
[1] = MRT (0 to t) in Sprague-Dawley rat plasma at 1 mg/kg, iv measured after 24 hrs by UPLC analysis; assay type: ADME, organism-based
In short: (§1)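 Rat plasma sampled from 2 min to 24 h after a single i.v. (1 mg/kg) or p.o. (10 mg/kg) dose. Parameters were derived from the concentration-time profiles. The bioanalytical method was validated to FDA guidelines for selectivity, linearity, LLOQ, accuracy, precision, recovery, matrix effect and stability.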

Rattus norvegicus [2] = assay: AUMC (0 to infinity) in Sprague-Dawley rat plasma at 1 mg/kg, iv measured after 24 hrs by UPLC analysis; assay type: ADME, organism-based; conditions: in vivo; in short: as §1
[3] = MRT (0 to infinity) in Sprague-Dawley rat plasma at 10 mg/kg, po measured after 24 hrs by UPLC analysis; assay type: ADME, organism-based; in short: as §1
[4] = MRT (0 to t) in Sprague-Dawley rat plasma at 10 mg/kg, po measured after 24 hrs by UPLC analysis; assay type: ADME, organism-based; in short: as §1
Rattus norvegicus [5] = assay: AUMC (0 to t) in Sprague-Dawley rat plasma at 1 mg/kg, iv measured after 24 hrs by UPLC analysis; assay type: ADME, organism-based; conditions: in vivo; in short: as §1
Mus musculus [6] = assay: Toxicity in BALB/c nude mouse xenografted with human MDA-MB-231 cells assessed as liver damage at 40 mg/kg, po qd administered for 32 days by H&E staining based light microscopy; assay type: organism-based; conditions: in vivo, 768 h
In short: (§2)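 6-week-old female athymic SPF BALB/c nude mice received 5 x 10^6 MDA-MB-231 cells s.c. in the flank. Oral treatment began once tumors reached about 100 mm3, with 8 mice per group and a saline vehicle control. […] Treatment lasted 32 days. Heart, liver, spleen, lung and kidney were fixed 48 h in 10% neutral-buffered formaldehyde, paraffin-embedded, cut at 5 µm, H&E-stained and examined by light microscopy.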

[7] = Initial plasma concentration in Sprague-Dawley rat at 1 mg/kg, iv measured after 24 hrs by UPLC analysis; assay type: ADME, organism-based; in short: as §1
Rattus norvegicus [8] = assay: Apparent volume of distribution in Sprague-Dawley rat plasma at 10 mg/kg, po measured after 24 hrs by UPLC analysis; assay type: ADME, organism-based; conditions: in vivo; in short: as §1
[9] = Terminal half life in Sprague-Dawley rat plasma at 10 mg/kg, po measured after 24 hrs by UPLC analysis; assay type: ADME, organism-based; conditions: read-out: beta t1/2 (converted)
In short: (§3)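 Rats dosed i.v. or p.o. Plasma concentrations followed from 2 min to 24 h after dosing. The bioanalytical method was validated to FDA guidelines for selectivity, linearity, LLOQ, accuracy, precision, recovery, matrix effect and stability.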

Rattus norvegicus [10] = assay: AUMC (0 to t) in Sprague-Dawley rat plasma at 10 mg/kg, po measured after 24 hrs by UPLC analysis; assay type: ADME, organism-based; conditions: in vivo; in short: as §1
[11] = Apparent volume of distribution in Sprague-Dawley rat plasma at 1 mg/kg, iv measured after 24 hrs by UPLC analysis; assay type: ADME, organism-based; conditions: read-out: Vz; in short: as §1
[12] = Oral bioavailability in Sprague-Dawley rat at 10 mg/kg measured after 24 hrs by UPLC analysis; assay type: ADME, organism-based; conditions: in vivo
[13] = Terminal half life in Sprague-Dawley rat plasma at 1 mg/kg, iv measured after 24 hrs by UPLC analysis; assay type: ADME, organism-based; conditions: read-out: beta t1/2 (converted); in short: as §3
Mus musculus [14] = assay: Toxicity in BALB/c nude mouse xenografted with human MDA-MB-231 cells assessed as spleen damage at 40 mg/kg, po qd administered for 32 days by H&E staining based light microscopy; assay type: organism-based; conditions: in vivo, 768 h; in short: as §2
MDA-MB-231 [15] = assay: Anticancer activity against human MDA-MB-231 cells xenografted in BALB/c nude mouse assessed as reduction in tumor volume at 40 mg/kg, po qd; assay type: functional, organism-based
In short: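 Female athymic BALB/c nude mice, 6 weeks old, bearing s.c. flank MDA-MB-231 xenografts (5 x 10^6 cells). Dosing began at about 100 mm3 tumor volume; 8 mice per group, one tumor each. Drug was given orally in saline, with a saline vehicle control, for 32 days. Caliper L and W measured every other day; volume = 0.5236×L×W².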

Mus musculus [16] = assay: Toxicity in BALB/c nude mouse xenografted with human MDA-MB-231 cells assessed as heart damage at 40 mg/kg, po qd administered for 32 days by H&E staining based light microscopy; assay type: organism-based; conditions: in vivo, 768 h; in short: as §2
Mus musculus [17] = assay: Toxicity in BALB/c nude mouse xenografted with human MDA-MB-231 cells assessed as kidney damage at 40 mg/kg, po qd administered for 32 days by H&E staining based light microscopy; assay type: organism-based; conditions: in vivo, 768 h; in short: as §2
[18] = Tmax in Sprague-Dawley rat plasma at 1 mg/kg, iv measured after 24 hrs by UPLC analysis; assay type: ADME, organism-based; in short: as §3
[19] = Cmax in Sprague-Dawley rat plasma at 1 mg/kg, iv measured after 24 hrs by UPLC analysis; assay type: ADME, organism-based; set-up: dose 1 mg/kg, route intravenous; in short: as §1
Rattus norvegicus [20] = assay: AUMC (0 to infinity) in Sprague-Dawley rat plasma at 10 mg/kg, po measured after 24 hrs by UPLC analysis; assay type: ADME, organism-based; conditions: in vivo; in short: as §1
Mus musculus [21] = assay: Toxicity in BALB/c nude mouse xenografted with human MDA-MB-231 cells assessed as reduction in body weight at 40 mg/kg, po administered for 32 days; assay type: organism-based; conditions: in vivo, 768 h
In short: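 MDA-MB-231 cells (5 x 10^6) were implanted s.c. in the flank of 6-week-old female athymic BALB/c nude mice. Oral dosing started at a tumor volume of about 100 mm3, with 8 mice per group and a saline vehicle control. […] Body weight was tracked over the 32-day treatment.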

[22] = AUC (0 to infinity) in Sprague-Dawley rat plasma at 1 mg/kg, iv measured after 24 hrs by UPLC analysis; assay type: ADME, organism-based; set-up: dose 1 mg/kg, time infinity, route intravenous; in short: as §1
Mus musculus [23] = assay: Toxicity in BALB/c nude mouse xenografted with human MDA-MB-231 cells assessed as lung damage at 40 mg/kg, po qd administered for 32 days by H&E staining based light microscopy; assay type: organism-based; conditions: in vivo, 768 h; in short: as §2
[24] = AUC (0 to t) in Sprague-Dawley rat plasma at 10 mg/kg, po measured after 24 hrs by UPLC analysis; assay type: ADME, organism-based; set-up: time < 24 hr, dose 10 mg/kg, route oral; in short: as §1
[25] = MRT (0 to infinity) in Sprague-Dawley rat plasma at 1 mg/kg, iv measured after 24 hrs by UPLC analysis; assay type: ADME, organism-based; in short: as §1
[26] = Cmax in Sprague-Dawley rat plasma at 10 mg/kg, po measured after 24 hrs by UPLC analysis; assay type: ADME, organism-based; set-up: dose 10 mg/kg, route oral; in short: as §1
[27] = Tmax in Sprague-Dawley rat plasma at 10 mg/kg, po measured after 24 hrs by UPLC analysis; assay type: ADME, organism-based; in short: as §3
[28] = AUC (0 to infinity) in Sprague-Dawley rat plasma at 10 mg/kg, po measured after 24 hrs by UPLC analysis; assay type: ADME, organism-based; set-up: dose 10 mg/kg, route oral, time infinity; in short: as §1
[29] = AUC (0 to t) in Sprague-Dawley rat plasma at 1 mg/kg, iv measured after 24 hrs by UPLC analysis; assay type: ADME, organism-based; set-up: dose 1 mg/kg, time < 24 hr, route intravenous; in short: as §1
[30] = Antiproliferative activity against human UW288-1 cells after 24 hrs by MTT assay; assay type: functional, cell-based; conditions: UW288-1, 24 h
In short: (§4)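 Cells were seeded at 3000 per well and incubated 24 h at 37 °C. Compounds were added in triplicate with 10% FBS: 0.1-10 or 0.1-20 µM for cancer lines, 3.125-400 µM for MCF-10A. Viability was read by MTT absorbance at 595 nm, with IC50 fitted from the curves. DMSO stocks were 20 mM.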

U2OS = assay: Antiproliferative activity against human U2OS cells after 24 hrs by MTT assay; assay type: functional, cell-based; in short: as §4
MDA-MB-231 [31] = assay: Antiproliferative activity against human MDA-MB-231 cells after 24 hrs by MTT assay; assay type: functional, cell-based; conditions: MDA-MB-231, 24 h; in short: as §4
[32] = Antiproliferative activity against human BkPC-3 cells after 24 hrs by MTT assay; assay type: functional, cell-based; conditions: BkPC-3, 24 h; in short: as §4
[33] = target: Epidermal growth factor receptor (Homo sapiens) (UniProt P00533); assay: Inhibition of EGFR in human MDA-MB-231 cells assessed as reduction in p-Akt level at 2.5 to 5 uM after 12 hrs by immunoblot analysis; assay type: cell-based
In short: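 MDA-MB-231 cells at 60–80% confluence were treated 12 h with 10% FBS at 2.5-10 µM or 2.5-5 µM, against a DMSO control. Whole-cell lysates were immunoblotted, with bands quantified as percent of control.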

[34] = Antiproliferative activity against human UW426 cells after 24 hrs by MTT assay; assay type: functional, cell-based; conditions: UW426, 24 h; in short: as §4
Mus musculus [35] = assay: Toxicity in BALB/c nude mouse xenografted with […] S180 cells assessed as reduction in kidney size at 1 mg/kg, ip after 21 days; assay type: organism-based; conditions: in vivo, 504 h
Mus musculus [36] = assay: Toxicity in BALB/c nude mouse xenografted with […] S180 cells assessed as reduction in liver size at 1 mg/kg, ip after 21 days; assay type: organism-based; conditions: in vivo, 504 h
Mus musculus [37] = assay: Toxicity in BALB/c nude mouse xenografted with […] S180 cells assessed as reduction in spleen size at 1 mg/kg, ip after 21 days; assay type: organism-based; conditions: in vivo, 504 h
CCRF S-180 = assay: Anticancer activity against […] cells xenografted in BALB/c nude mouse assessed as reduction in tumor weight at 1 mg/kg, ip measured after 21 days relative to vehicle control; assay type: functional; set-up: scale not given: the % may be the effect or the level left
In short: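 Male mice, 4 weeks old, given s.c. flank S180 mouse sarcoma cells (3 x 10^6). From day 2, 10 mice per group received saline vehicle, oral drug at 5 mg/kg, or i.p. drug at 1 mg/kg, each dissolved in saline. Therapy ran 21 days; tumor weight and body weight were recorded.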

Mus musculus [38] = assay: Toxicity in BALB/c nude mouse xenografted with […] S180 cells assessed as body weight loss at 1 mg/kg, ip after 13 days relative to vehicle control; assay type: organism-based; conditions: in vivo, 312 h

Chain of Epidermal growth factor receptor (Homo sapiens) (P00533 whole entry): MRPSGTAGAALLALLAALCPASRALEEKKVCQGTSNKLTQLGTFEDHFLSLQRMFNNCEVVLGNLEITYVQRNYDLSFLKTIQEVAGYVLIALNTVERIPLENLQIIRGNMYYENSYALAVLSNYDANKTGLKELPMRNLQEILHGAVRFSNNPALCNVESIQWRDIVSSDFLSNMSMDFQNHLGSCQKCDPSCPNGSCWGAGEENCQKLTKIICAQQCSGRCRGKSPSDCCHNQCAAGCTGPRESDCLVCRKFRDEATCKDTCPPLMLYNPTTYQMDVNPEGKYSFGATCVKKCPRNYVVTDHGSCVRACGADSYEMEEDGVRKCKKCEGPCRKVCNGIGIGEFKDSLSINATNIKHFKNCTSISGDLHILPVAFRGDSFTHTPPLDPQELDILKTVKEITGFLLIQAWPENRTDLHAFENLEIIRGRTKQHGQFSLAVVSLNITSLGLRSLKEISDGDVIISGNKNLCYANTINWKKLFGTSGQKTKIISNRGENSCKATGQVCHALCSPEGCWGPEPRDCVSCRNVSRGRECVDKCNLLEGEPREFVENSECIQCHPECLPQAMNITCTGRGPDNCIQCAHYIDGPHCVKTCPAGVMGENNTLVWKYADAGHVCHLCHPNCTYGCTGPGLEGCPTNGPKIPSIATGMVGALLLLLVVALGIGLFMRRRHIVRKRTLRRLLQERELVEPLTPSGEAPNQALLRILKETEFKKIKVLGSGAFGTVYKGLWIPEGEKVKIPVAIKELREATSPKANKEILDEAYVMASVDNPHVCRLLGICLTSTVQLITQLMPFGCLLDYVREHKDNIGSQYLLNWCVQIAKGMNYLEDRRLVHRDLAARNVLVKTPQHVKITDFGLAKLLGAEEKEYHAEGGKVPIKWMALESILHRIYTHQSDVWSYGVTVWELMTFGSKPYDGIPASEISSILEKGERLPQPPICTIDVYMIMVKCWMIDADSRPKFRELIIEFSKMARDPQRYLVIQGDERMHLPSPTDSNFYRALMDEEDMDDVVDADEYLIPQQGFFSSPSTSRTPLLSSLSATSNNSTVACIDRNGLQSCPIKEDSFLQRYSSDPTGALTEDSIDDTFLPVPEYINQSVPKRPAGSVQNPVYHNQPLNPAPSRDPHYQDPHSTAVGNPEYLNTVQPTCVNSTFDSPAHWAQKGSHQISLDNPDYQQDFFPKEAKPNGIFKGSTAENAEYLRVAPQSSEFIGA

- MRT last at 24 h [1]: 2.12 h
- AUMC (Rattus norvegicus [2]): 1261.5 hr2.ng/ml
- MRT inf [3]: 2.49 h
- MRT last at 24 h [4]: 2.4 h
- AUMCt (Rattus norvegicus [5]): 1098 hr2.ng/ml
- C0 at 24 h [7]: 0.715 µg/mL
- Vz (Rattus norvegicus [8]): 13.2387 L/kg
- half-life [9]: 2.17 h
- AUMCt (Rattus norvegicus [10]): 5649.7 hr2.ng/ml
- Vd [11]: 6.68 L/kg
- bioavailability [12]: 47.4%
- half-life [13]: 2.39 h
- Tmax [18]: 1.98 min
- Cmax [19]: 0.621 µg/mL
- AUMC (Rattus norvegicus [20]): 5903.9 hr2.ng/ml
- AUC(0-inf) [22]: 0.501 µg·h/mL
- AUC(0-t) at 24 h [24]: 2.36 µg·h/mL
- MRT inf [25]: 2.4 h
- Cmax [26]: 1.2 µg/mL
- Tmax [27]: 1 h
- AUC(0-inf) [28]: 2.37 µg·h/mL
- AUC(0-t) at 24 h [29]: 0.491 µg·h/mL
SMILES: COc1cc2ncnc(Nc3ccc(F)c(Cl)c3)c2cc1OCCCN1CCOCC1 [GEFITINIB]
- Activity (Mus musculus [6]): Non-Toxic
- Activity (Mus musculus [14]): Non-Toxic
- Activity (MDA-MB-231 [15]): Active
- Activity (Mus musculus [16]): Non-Toxic
- Activity (Mus musculus [17]): Non-Toxic
- Activity (Mus musculus [21]): Non-Toxic
- Activity (Mus musculus [23]): Non-Toxic

- IC50 (U2OS): 8.3 µM
- IC50 (MDA-MB-231 [31]): 6.8 µM
- inhibition [33]: Active
SMILES: CN(CC(=O)N(Cc1ccc(C2CCCCC2)cc1)c1ccc(C(=O)O)c(O)c1)S(=O)(=O)c1c(F)c(F)c(F)c(F)c1F
- IC50 [30]: 9.8 µM
- IC50 [32]: 6.9 µM
- IC50 [34]: 10.2 µM

SMILES: COc1cccc2c1C(=O)c1c(O)c3c(c(O)c1C2=O)C[C@@](O)(C(=O)CO)C[C@@H]3O[C@H]1C[C@H](N)[C@H](O)[C@H](C)O1 [DOXORUBICIN]
- Activity (Mus musculus [35]): Toxic
- Activity (Mus musculus [36]): Toxic
- Activity (Mus musculus [37]): Toxic
- Activity (CCRF S-180): 52.23%
- Activity (Mus musculus [38]): 21.01%
